# Measured values: ChEMBL document CHEMBL1649277, “Inhibition of herpesvirus replication by 5-substituted 4'-thiopyrimidine nucleosides” (Antimicrob Agents Chemother, 2009)
# pEC50, pIC50: −log10 of the molar value.
# Columns and labels:
# [1] = system: Human alphaherpesvirus 2; experiment: Antiviral activity against 4'-thioIDU-resistant HSV2 infected in HFF after 3 days by plaque reduction assay; format: functional, organism-based; details: Human alphaherpesvirus 2, 72 h
# How it was run: (§1)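 Confluent HFF monolayers (passage <10) were infected in triplicate wells at 20–30 plaques per well, with 1 h adsorption and rocking every 15 min. Six serial dilutions (top 100 μM) were made in MEM with 2% FBS and pooled human immunoglobulin. Cells were incubated 3 days and stained with crystal violet. Plaques were counted, and EC50 was interpolated from plaque reduction.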
# [2] = system: Human alphaherpesvirus 2; experiment: Antiviral activity against HSV2 harboring frameshift mutation in TK infected in HFF after 3 days by plaque reduction assay; format: functional, organism-based; details: Human alphaherpesvirus 2, 72 h; how it was run: as §1
# [3] = system: Human alphaherpesvirus 2; experiment: Antiviral activity against HSV2 MS infected in HFF after 3 days by plaque reduction assay; format: functional, organism-based; details: Human alphaherpesvirus 2, MS, 72 h
# How it was run: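 Confluent primary HFF monolayers (passage <10), triplicate wells, virus dosed at 20–30 plaques/well. Adsorption was 1 h with rocking every 15 min. Six serial dilutions, top 100 μM, were made in MEM with 2% FBS plus pooled human immunoglobulin. After 3 days, wells were stained with 0.1% crystal violet in 20% methanol and plaques counted microscopically. EC50 was interpolated.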
# [4] = system: Human alphaherpesvirus 2; experiment: Selectivity ratio of EC50 for 4'-thioIDU-resistant HSV2 infected in HFF to EC50 for HSV2 MS infected in HFF; format: functional
# [5] = system: HFF; experiment: Antiproliferative activity against HFF after 3 days by Coulter counting analysis; format: cell-based; details: Homo sapiens, 72 h
# How it was run: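 HFF seeded at 2.5 × 10^4 cells/well and allowed 24 h before compound dilutions in growth medium were added. Cells were incubated 72 h at 37°C, detached with trypsin-EDTA, and viable cells counted with a Coulter Counter in triplicate wells. The mean cell number gave the concentration reducing cell number by 50%.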
# [6] = system: Human alphaherpesvirus 1; experiment: Antiviral activity against HSV1 DM2.1 harboring frameshift mutation in TK infected in HFF after 3 days by plaque reduction assay; format: functional, organism-based; details: Human alphaherpesvirus 1, DM2.1, 72 h; how it was run: as §1
# [7] = system: Human alphaherpesvirus 2; experiment: Antiviral activity against HSV2 13077 harboring TK R223H mutant gene infected in HFF after 3 days by plaque reduction assay; format: functional, organism-based; details: Human alphaherpesvirus 2, 13077, 72 h; how it was run: as §1
# [8] = system: Human alphaherpesvirus 2; experiment: Antiviral activity against HSV2 11680 harboring TK R223H mutant gene infected in HFF after 3 days by plaque reduction assay; format: functional, organism-based; details: Human alphaherpesvirus 2, 11680, 72 h; how it was run: as §1
# [9] = system: Human alphaherpesvirus 1; experiment: Antiviral activity against HSV1 PAA5 harboring polymerase R842S mutant gene infected in HFF after 3 days by plaque reduction assay; format: functional, organism-based; details: Human alphaherpesvirus 1, PAA5, 72 h; how it was run: as §1
# [10] = system: Human alphaherpesvirus 1; experiment: Antiviral activity against HSV1 SC16-S1 harboring TK A265T/C336Y mutant gene infected in HFF after 3 days by plaque reduction assay; format: functional, organism-based; details: Human alphaherpesvirus 1, SC16-S1, 72 h; how it was run: as §1
# [11] = system: Human alphaherpesvirus 1; experiment: Antiviral activity against HSV1 E377 infected in HFF after 3 days by plaque reduction assay; format: functional, organism-based; details: Human alphaherpesvirus 1, E377, 72 h; how it was run: as §1
# [12] = system: Human alphaherpesvirus 2; experiment: Antiviral activity against HSV2 AG-3 harboring TK Q105P mutant gene infected in HFF after 3 days by plaque reduction assay; format: functional, organism-based; details: Human alphaherpesvirus 2, AG-3, 72 h; how it was run: as §1
# [13] = system: Human alphaherpesvirus 2; experiment: Antiviral activity against HSV2 12247 harboring TK C337Y mutant gene infected in HFF after 3 days by plaque reduction assay; format: functional, organism-based; details: Human alphaherpesvirus 2, 12247, 72 h; how it was run: as §1
# [14] = Cytotoxicity against HFF after 3 days by MTS assay; format: cell-based; details: human, HFF cells
# [15] = system: Human alphaherpesvirus 1; experiment: Antiviral activity against HSV1 B-2006 harboring frameshift mutation at Q185 in TK infected in HFF after 3 days by plaque reduction assay; format: functional, organism-based; details: Human alphaherpesvirus 1, B-2006, 72 h; how it was run: as §1
# [16] = Selectivity index, ratio of CC50 for HFF to EC50 for HSV2 MS infected in HFF
# [17] = system: Human betaherpesvirus 5; experiment: Antiviral activity against human cytomegalovirus 759D100 harboring deletion mutation in UL97 gene and UL54 A987G mutant gene infected in HFF after 8 to 10 days by plaque reduction assay; format: functional, organism-based; details: Human betaherpesvirus 5, 759D100
# How it was run: (§2)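 Plaque reduction in confluent HFF with six serial dilutions (top 100 μM) and no immunoglobulin added. Virus was adsorbed 1 h on triplicate wells. Cells were incubated 8 days, stained with 0.017% neutral red in PBS, and plaques counted. EC50 is the concentration reducing plaque number by 50%.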
# [18] = system: Human betaherpesvirus 5; experiment: Antiviral activity against human cytomegalovirus RC314 harboring UL97 K355M mutant gene infected in HFF after 8 to 10 days by plaque reduction assay; format: functional, organism-based; details: Human betaherpesvirus 5, RC314; how it was run: as §2
# [19] = system: Human betaherpesvirus 5; experiment: Antiviral activity against human cytomegalovirus VR4955 harboring UL54 T700A mutant gene infected in HFF after 8 to 10 days by plaque reduction assay; format: functional, organism-based; details: Human betaherpesvirus 5, VR4955; how it was run: as §2
# [20] = system: Human betaherpesvirus 5; experiment: Antiviral activity against human cytomegalovirus PFAB300 harboring UL54 L724V mutant gene infected in HFF after 8 to 10 days by plaque reduction assay; format: functional, organism-based; details: Human betaherpesvirus 5, PFAB300; how it was run: as §2
# [21] = system: Human betaherpesvirus 5; experiment: Antiviral activity against human cytomegalovirus C8914-6 harboring UL97 I244V, L595F and UL54 L501F mutant gene infected in HFF after 8 to 10 days by plaque reduction assay; format: functional, organism-based; details: Human betaherpesvirus 5, C8914-6; how it was run: as §2
# [22] = system: Human betaherpesvirus 5; experiment: Antiviral activity against human cytomegalovirus AD169 infected in HFF after 8 to 10 days by plaque reduction assay; format: functional, organism-based; details: Human betaherpesvirus 5, AD169
# How it was run: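 Plaque reduction on confluent HFF monolayers in triplicate wells: 1 h adsorption, then six serial compound dilutions (top 100 μM) in MEM with 2% FBS, no immunoglobulin. Incubation was 8 days for HCMV and 10 days for VZV. Plaques were stained with 0.017% neutral red in PBS and counted microscopically. EC50 was interpolated at 50% plaque reduction.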
# [23] = system: Human betaherpesvirus 5; experiment: Antiviral activity against human cytomegalovirus 1117 harboring UL54 K513N mutant gene infected in HFF after 8 to 10 days by plaque reduction assay; format: functional, organism-based; details: Human betaherpesvirus 5, 1117; how it was run: as §2
# [24] = system: Human alphaherpesvirus 3; experiment: Antiviral activity against VZV Ellan infected in HFF assessed as decrease in viral DNA accumulation after 8 to 10 days; format: functional, organism-based; details: Human alphaherpesvirus 3, Ellan
# [25] = system: Human betaherpesvirus 5; experiment: Antiviral activity against human cytomegalovirus AD169 infected in HFF assessed as decrease in viral DNA accumulation after 8 to 10 days; format: functional, organism-based; details: Human betaherpesvirus 5, AD169
# [26] = Antiviral activity against Human herpesvirus 6 GS infected in human HSB2 cells assessed as decrease in viral DNA accumulation after 7 days; format: functional, cell-based, Human herpesvirus 6 (strain GS); details: Human betaherpesvirus 6A, HSB2, 168 h
# How it was run: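 HSB-2 cells (2 × 10^4/well) in RPMI 1640 with 10% FBS were infected with HHV-6A strain GS, with compound dilutions in triplicate wells, at 37°C for 7 days. Total DNA was denatured and immobilized on nylon. Viral DNA accumulation was measured by digoxigenin-labeled DNA probe hybridization and anti-hapten antibody detection.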
# [27] = system: Human alphaherpesvirus 2; experiment: Antiviral activity against HSV2 MS infected in HFF assessed as decrease in viral DNA accumulation after 3 days; format: functional, organism-based; details: Human alphaherpesvirus 2, MS, 72 h
# [28] = system: Human gammaherpesvirus 4; experiment: Antiviral activity against Epstein-Barr virus infected in human Akata cells assessed as decrease in viral DNA accumulation after 72 hrs; format: functional, organism-based; details: human gammaherpesvirus 4, Akata
# How it was run: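 Latent Akata cells in RPMI 1640 with 10% FBS were induced to productive infection with 50 μg/ml goat anti-human IgG, 4 × 10^4 cells per well, with compound at 100–0.032 μM. After 72 h, NaOH/NaCl denaturation was followed by nylon membrane blotting. Viral DNA was quantified by digoxigenin-labeled probe hybridization and anti-hapten antibody detection.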
# [29] = system: Human alphaherpesvirus 1; experiment: Antiviral activity against HSV1 E377 infected in HFF assessed as decrease in viral DNA accumulation after 3 days; format: functional, organism-based; details: Human alphaherpesvirus 1, E377, 72 h
# [30] = system: Human gammaherpesvirus 8; experiment: Antiviral activity against Human herpesvirus 8 infected in human BCBL1 cells assessed as decrease in viral DNA accumulation after 7 days; format: functional, organism-based; details: Human gammaherpesvirus 8, BCBL1, 168 h
# How it was run: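 BCBL1 cells in RPMI 1640 with 10% FBS were induced to lytic replication with phorbol 12-myristate 13-acetate (100 ng/ml final). Compound was tested in triplicate wells up to 100 μM for 7 days at 37°C. Total DNA was purified and viral DNA quantified by TaqMan qPCR. EC50 is the concentration giving 50% reduction of DNA accumulation.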
Compound,pEC50 [1],pEC50 [2],pEC50 [3],Ratio EC50 [4],pIC50 [5],CC50 at 72 h [14] [µM],Ratio CC50/EC50 [16],also measured
O=C(O)P(=O)(O)O [FOSCARNET],3.39,3.41,3.17,0.66,–,–,–,–
Nc1nc2c(ncn2COCCO)c(=O)[nH]1 [ACYCLOVIR],< 3.36,< 4.00,5.52,>100,< 3.35,> 444,–,pEC50 [6]: 4.92; pEC50 [7]: 5.31; pEC50 [8]: 5.18; pEC50 [9]: 7.96; pEC50 [10]: 6.22; pEC50 [11]: 7.10; pEC50 [12]: 5.33; pEC50 [13]: 5.02; pEC50 [15]: 5.36
Nc1ccn([C@@H]2S[C@H](CO)[C@@H](O)[C@@H]2O)c(=O)n1 [THIARABINE],–,–,6.05,–,–,> 100,> 110,–
O=c1[nH]c(=O)n([C@H]2C[C@H](O)[C@@H](CO)O2)cc1I [IDOXURIDINE],< 4.00,4.11,5.62,42,–,–,–,–
Nc1nc2c(ncn2COC(CO)CO)c(=O)[nH]1 [GANCICLOVIR],–,–,–,–,–,–,–,pEC50 [17]: 3.64; pEC50 [18]: 4.36; pEC50 [19]: 5.14; pEC50 [20]: 5.01; pEC50 [21]: 4.28; pEC50 [22]: 5.48; pEC50 [23]: 4.82
Nc1ccn(C[C@@H](CO)OCP(=O)(O)O)c(=O)n1.O.O [CIDOFOVIR],5.33,5.92,5.02,1.3,–,> 100,–,pEC50 [24]: 6.30; pEC50 [25]: 6.40; pEC50 [26]: 5.57; pEC50 [27]: 5.29; pEC50 [28]: 6.32; pEC50 [29]: 5.26; pEC50 [30]: 7.19
Cc1cn([C@H]2C[C@H](O)[C@@H](CO)S2)c(=O)[nH]c1=O [4'-THIOTHYMIDINE],–,–,6.70,–,> 7.52,> 100,> 500,–
Nc1nc(=O)n([C@H]2C[C@H](O)[C@@H](CO)S2)cc1Br,–,–,4.82,–,< 4.00,> 100,> 6.7,–
O=c1[nH]c(=O)n([C@H]2C[C@H](O)[C@@H](CO)S2)cc1Br,–,–,5.32,–,–,> 100,> 21,–
O=c1[nH]c(=O)n([C@H]2C[C@H](O)[C@@H](CO)S2)cc1C(F)(F)F,–,–,6.52,–,7.00,> 100,> 330,–
